From ChEMBL document CHEMBL4364270, “Structure-activity relationship studies on Bax activator SMBA1 for the treatment of ER-positive and triple-negative breast cancer” (Eur J Med Chem, 2019)
Active and inactive are the calls of the source. No cut-off for these calls is given here.

Assays:
[1] = test system: MCF7; assay: Antiproliferative activity against ER-positive human MCF7 cells assessed as reduction in cell growth at 1 uM incubated for 48 hrs by MTT assay relative to control; type: functional; settings: MCF7, 48 h
Summary of the method: (§1)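 MTT viability: MCF-7 and MDA-MB-231 seeded 1×10^4 cells/well, exposed to DMSO or 0.01-100 μM for 48 h; MTT (5 mg/mL in PBS) added 4 h, formazan dissolved in DMSO, OD 550 nm; quadruplicate wells; IC50 fitted for compounds giving >50% inhibition at 10 µM; at least three independent experiments.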

[2] = test system: MDA-MB-231; assay: Induction of apoptosis in triple-negative human MDA-MB-231 cells assessed as decrease in cytosolic Bax level at 5 uM incubated for 48 hrs by Western blot analysis; type: functional, cell-based
Summary of the method: (§2)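 Western blot of MCF-7 (and MDA-MB-231 for cytosolic fractions) cells exposed to 5 μM over 0-48 h; 30 µg protein per lane on SDS-PAGE, PVDF transfer, 5% milk block, overnight primary antibodies (total Bax, p-Bax, active Bax 6A7, cytochrome C), ECL detection; cytosolic fraction used for cytochrome c and Bax.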

[3] = test system: MCF-10A; assay: Antiproliferative activity against human MCF10A cells assessed as reduction in cell growth incubated for 72 hrs by MTT assay; type: functional, cell-based
Summary of the method: (§3)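 MTT viability after 72 h exposure at indicated concentrations; cells seeded at 1×10^3 cells/well (T47D, MDA-MB-468, MCF-10A, MCF-7/ADR) in 96-well plates; quadruplicate wells, independently repeated three times; IC50 as mean ± SE of at least three experiments.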

[4] = test system: MCF7; assay: Induction of apoptosis in ER-positive human MCF7 cells assessed as downregulation of cyclin D1 level incubated for 48 hrs by Western blot analysis; type: functional, cell-based
Summary of the method: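 Western blot: cells harvested after treatment, lysates quantified by Bradford (BSA standard), 30 µg protein resolved by SDS-PAGE, transferred to PVDF, blocked in 5% nonfat milk, probed overnight with anti-PARP-1, anti-cleaved PARP-1 or anti-cyclin D1 (1:1,000) and β-actin loading control; ECL visualization.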

[5] = test system: MCF7; assay: Potency index, ratio of IC50 of (E/Z)-2-(2-((2-nitro-9H-fluoren 9-ylidene)methyl)phenoxy)ethan-1-amine to IC50 of compound for antiproliferative activity against ER-positive human MCF7 cells assessed as reduction in cell growth incubated for 48 hrs by MTT assay; type: functional
[6] = test system: MCF7; assay: Inhibition of colony formation in ER-positive human MCF7 cells at 1 uM supplemented with fresh medium containing compound every 72 hrs for 2 weeks by crystal violet staining based assay; type: functional, cell-based
Summary of the method: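 Clonogenic assay: 800 cells per well seeded, treated after 24 h with 1 μM or DMSO vehicle, medium with compound renewed every 72 h for 2 weeks; PBS wash, 0.01% crystal violet 10 min, whole-well density digitally quantified; triplicate, one-way ANOVA, SD error bars.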

[7] = test system: MDA-MB-468; assay: Antiproliferative activity against triple negative human MDA-MB-468 cells assessed as reduction in cell growth incubated for 72 hrs by MTT assay; type: functional, cell-based; settings: MDA-MB-468, 72 h; summary of the method: as §3
[8] = test system: MDA-MB-231; assay: Induction of apoptosis in triple negative human MDA-MB-231 cells assessed as appearance of concentrated dense granules at 5 to 10 uM incubated for 24 hrs by Hoechst 33342 staining based fluorescence microscopy; type: functional, cell-based
Summary of the method: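 Cells on coverslips (2.5×10^5/well) treated with DMSO or 5 and 10 μM for 24 h, washed in binding buffer, stained 15 min with FITC-annexin V, ethidium homodimer III and Hoechst 33342, mounted and imaged by fluorescence microscopy (DAPI filter) from center and peripheral regions.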

[9] = test system: MDA-MB-231; assay: Antiproliferative activity against triple negative human MDA-MB-231 cells assessed as reduction in cell growth at 10 uM incubated for 48 hrs by MTT assay relative to control; type: functional; settings: MDA-MB-231, 48 h; summary of the method: as §1
[10] = molecular target: Apoptosis regulator BAX (Homo sapiens) (UniProt Q07812); assay: Activation of Bax in ER-positive human MCF7 cells assessed as increase in cytosolic cytochrome C level at 5 uM incubated for 48 hrs by Western blot analysis; type: cell-based; summary of the method: as §2
Apoptosis regulator BAX (Homo sapiens), sequence (Q07812 whole entry): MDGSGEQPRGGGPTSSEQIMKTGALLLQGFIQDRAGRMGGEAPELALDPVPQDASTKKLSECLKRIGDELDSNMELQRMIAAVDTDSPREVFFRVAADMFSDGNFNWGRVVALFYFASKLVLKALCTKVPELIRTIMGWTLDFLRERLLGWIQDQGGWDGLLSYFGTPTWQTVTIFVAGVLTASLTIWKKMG

IC50 [7]: 1610 nM
Activity [10]: Active
SMILES: NCCOc1ncccc1C=C1c2ccccc2-c2ccc([N+](=O)[O-])cc21
inhibition at 1 µM [1]: > 50%
Activity [2]: Active
IC50 [3]: 110 nM
Activity [4]: Dose-dependent effect
Ratio IC50 [5]: 40 - 60
inhibition [6]: Active
Activity [8]: Active
inhibition at 10 µM [9]: > 50%
